Assay results as given in ChEMBL document CHEMBL4270633, “Discovery of novel vinyl sulfone derivatives as anti-tumor agents with microtubule polymerization inhibitory and vascular disrupting activities” (Eur J Med Chem, 2018).
Calls of active or inactive are those of the source. No cut-off for these calls is given here.

What was measured:
K562 [1] = experiment: Antiproliferative activity against human K562 cells at 1 uM after 72 hrs by MTT assay; format: functional, cell-based
K562 [2] = experiment: Antiproliferative activity against human K562 cells at 0.1 uM after 72 hrs by MTT assay relative to control; format: functional
K562 [3] = experiment: Antiproliferative activity against human K562 cells after 72 hrs by MTT assay; format: functional, cell-based; details: K562, 72 h
In short: (§1)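 Cells seeded and held 24 h at 37 °C, 5% CO2, then exposed to a concentration series in medium with 0.1% DMSO for 72 h. MTT (5 mg/mL in PBS) added for 4 h and OD read at 490 nm. IC50 taken from dose-response curves; mean ± SD of at least three independent experiments.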

A549 = experiment: Antiproliferative activity against human A549 cells after 72 hrs by MTT assay; format: functional, cell-based; details: A549, 72 h; in short: as §1
HepG2 = experiment: Antiproliferative activity against human HepG2 cells after 72 hrs by MTT assay; format: functional, cell-based; details: HepG2, 72 h; in short: as §1
H22 [4] = experiment: Antitumor activity against mouse H22 cells implanted in ICR mouse assessed as tumor growth inhibition at 8 mg/kg, iv administered once in 2 days for 21 days relative to control; format: functional; details: read-out: TGI
In short: (§2)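 Male ICR mice, five weeks old, inoculated s.c. in the right flank with 1 × 10^6 H22 cells. After one day, randomized into groups of six. Given i.v. 15 or 30 mg/kg daily for 21 days in 10% DMF/2% Tween 80/88% saline, or 8 mg/kg every 2 days; vehicle control given i.v. Tumors excised and weighed; inhibition (%) = (1 − treated/control mean tumor weight) × 100.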

Mus musculus [5] = experiment: Toxicity in ICR mouse implanted with mouse H22 cells assessed as decrease in body weight at 8 mg/kg, iv administered once in 2 days for 21 days; format: organism-based; details: in vivo
In short: (§3)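 H22 s.c. allograft in male ICR mice, groups of six. Dosing i.v. at 15 or 30 mg/kg once daily for 21 days (10% DMF/2% Tween 80/88% saline), or 8 mg/kg once every 2 days. Body weight recorded every 2 days.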

[6] = Inhibition of porcine brain tubulin polymerization after 30 mins by spectrophotometric method; parameters: species or system Sus scrofa
In short: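 Purified tubulin (2 mg/mL) in PEM buffer (80 mM PIPES pH 6.9, 0.5 mM EGTA, 2 mM MgCl2, 15% glycerol), preincubated on ice with compound or DMSO vehicle, then GTP added. Absorbance at 340 nm followed at 37 °C for 30 min. IC50 derived from area under the polymerization curve.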

K562 [7] = experiment: Cell cycle arrest in human K562 cells assessed as accumulation at S phase at 0.05 uM after 48 hrs by propidium iodide staining based flow cytometry (reference value: 30.13%); format: functional
H22 [8] = experiment: Antitumor activity against mouse H22 cells implanted in ICR mouse assessed as tumor growth inhibition administered iv once daily for 21 consecutive days; format: functional, organism-based; in short: as §2
K562 [9] = experiment: Cell cycle arrest in human K562 cells assessed as accumulation at G2 phase at 0.05 uM after 48 hrs by propidium iodide staining based flow cytometry (reference value: 9.1%); format: functional
K562 [10] = experiment: Cell cycle arrest in human K562 cells assessed as accumulation at S phase at 0.1 uM after 48 hrs by propidium iodide staining based flow cytometry (reference value: 30.13%); format: functional
HUVEC [11] = experiment: Antivascular activity against HUVEC assessed as reduction in tube formation at 005 to 0.2 uM after 6 hrs by inverted microscopic based matrigel method; format: functional, cell-based; details: Homo sapiens
In short: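 Matrigel thawed at 4 °C overnight and polymerized 30 min at 37 °C. HUVECs in DMEM seeded at 50,000 cells/well, then exposed to compound or vehicle for 6 h at 37 °C. Tube morphology examined by inverted microscopy.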

K562 [12] = experiment: Cell cycle arrest in human K562 cells assessed as accumulation at G1 phase at 0.2 uM after 48 hrs by propidium iodide staining based flow cytometry (reference value: 60.77%); format: functional
H22 [13] = experiment: Antitumor activity against mouse H22 cells implanted in ICR mouse assessed as tumor growth inhibition at 15 mg/kg, iv administered once daily for 21 consecutive days relative to control; format: functional; details: read-out: TGI; in short: as §2
HUVEC [14] = experiment: Antivascular activity against HUVEC assessed as reduction in wound closure after 24 hrs by phase contrast microscopic method; format: functional, cell-based; details: Homo sapiens
In short: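 Scratch wounds made with a sterile 200 µL pipette tip, then treated at 0.05, 0.10, 0.20 µM or 0.005, 0.010, 0.020 µM. Phase-contrast images taken at 0 h and 24 h after treatment.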

K562 [15] = experiment: Cell cycle arrest in human K562 cells assessed as accumulation at S phase at 0.2 uM after 48 hrs by propidium iodide staining based flow cytometry (reference value: 30.13%); format: functional
K562 [16] = experiment: Disruption of microtubule network in human K562 cells after 24 hrs by DAPI staining based immunofluorescent microscopic method; format: cell-based
In short: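 K562 cells exposed for 24 h to 0.1% DMSO vehicle or to 0.05, 0.10, 0.20 µM or 0.005, 0.010, 0.020 µM. Fixed in 4% paraformaldehyde, blocked with goat serum 20 min at room temperature, then anti-α-tubulin antibody 2 h at 37 °C. Fluorescent antibody staining, DAPI nuclear counterstain, fluorescence microscopy.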

H22 [17] = experiment: Antitumor activity against mouse H22 cells implanted in ICR mouse assessed as tumor growth inhibition at 30 mg/kg, iv administered once daily for 21 consecutive days relative to control; format: functional; details: read-out: TGI; in short: as §2
K562 [18] = experiment: Cell cycle arrest in human K562 cells assessed as accumulation at G2 phase at 0.1 uM after 48 hrs by propidium iodide staining based flow cytometry (reference value: 9.1%); format: functional
K562 [19] = experiment: Induction of apoptosis in human K562 cells after 48 hrs by Annexin V-FITC/propidium iodide staining based flow cytometry; format: functional, cell-based
In short: (§4)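 K562 cells treated 48 h at 0, 0.05, 0.1, 0.2 µM or 0, 0.005, 0.010, 0.020 µM. Washed in PBS, resuspended in Annexin V binding buffer and stained 15 min in the dark. Early plus late apoptotic fractions quantified by flow-cytometric quadrant analysis.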

Mus musculus [20] = experiment: Toxicity in ICR mouse implanted with mouse H22 cells assessed as decrease in body weight at 15 to 30 mg/kg, iv administered once daily for 21 consecutive days; format: organism-based; details: in vivo; in short: as §3
K562 [21] = experiment: Cell cycle arrest in human K562 cells assessed as accumulation at G1 phase at 0.05 uM after 48 hrs by propidium iodide staining based flow cytometry (reference value: 60.77%); format: functional
K562 [22] = experiment: Induction of apoptosis in human K562 cells at 0.1 uM after 48 hrs by Annexin V-FITC/propidium iodide staining based flow cytometry (reference value: 1.46%); format: functional; in short: as §4
K562 [23] = experiment: Induction of apoptosis in human K562 cells at 0.05 uM after 48 hrs by Annexin V-FITC/propidium iodide staining based flow cytometry (reference value: 1.46%); format: functional; in short: as §4
K562 [24] = experiment: Cell cycle arrest in human K562 cells assessed as accumulation at G2/M phase after 48 hrs by propidium iodide staining based flow cytometry; format: functional
K562 [25] = experiment: Cell cycle arrest in human K562 cells assessed as accumulation at G1 phase at 0.1 uM after 48 hrs by propidium iodide staining based flow cytometry (reference value: 60.77%); format: functional
K562 [26] = experiment: Induction of apoptosis in human K562 cells at 0.2 uM after 48 hrs by Annexin V-FITC/propidium iodide staining based flow cytometry (reference value: 1.46%); format: functional; in short: as §4
K562 [27] = experiment: Cell cycle arrest in human K562 cells assessed as accumulation at G2 phase at 0.2 uM after 48 hrs by propidium iodide staining based flow cytometry (reference value: 9.1%); format: functional

What does the source list for `COc1ccc(/C=C/S(=O)(=O)c2cc(OC)c(OC)c(OC)c2)cc1F`?
Activity (K562 [1]): Active; Activity (K562 [2]): Active

With `COc1ccc(/C=C(\C#N)[S+]([O-])c2cc(OC)c(OC)c(OC)c2)cc1O` (centres undefined) as the compound, how does the IC50 (K562 [3]) read?
The IC50 was over 1000 nM.

And the IC50 (A549)?
Its IC50 is over 5000 nM.

What about the IC50 (HepG2) of the same compound?
Its IC50 is over 1000 nM.

Which IC50 (K562 [3]) does the source give for `COc1ccc(/C=C(\C#N)S(=O)(=O)c2cc(OC)c(OC)c(OC)c2)cc1O` here?
The IC50 was over 1000 nM.

What about the IC50 (A549) of the same compound?
The IC50 was over 5000 nM.

What about the IC50 (HepG2) of the same compound?
The IC50 was over 1000 nM.

What does the source list for `COc1ccc(/C=C(\Cl)S(=O)(=O)c2cc(OC)c(OC)c(OC)c2)cc1O`?
IC50 (K562 [3]): > 1000 nM; IC50 (A549): > 5000 nM; IC50 (HepG2): > 1000 nM

For `COc1cc(S(=O)(=O)/C=C/c2ccc(O)c(O)c2)cc(OC)c1OC`, which Activity (K562 [1]) is on record?
The Activity was “Active”.

And the Activity (K562 [2])?
The Activity was “inactive”.

For `CC(=O)O[C@H]1C(=O)[C@@]2(C)[C@H]([C@H](OC(=O)c3ccccc3)[C@]3(O)C[C@H](OC(=O)[C@H](O)[C@@H](NC(=O)c4ccccc4)c4ccccc4)C(C)=C1C3(C)C)[C@]1(OC(C)=O)CO[C@@H]1C[C@@H]2O` [PACLITAXEL], which inhibition in vivo at 8 mg/kg (H22 [4]) is on record?
Its inhibition in vivo at 8 mg/kg is 74.6%.

What about the Activity (Mus musculus [5]) of the same compound?
Its Activity is “Toxic”.

Which IC50 [6] does the source give for `COc1ccc(/C=C/S(=O)(=O)c2cc(OC)c(OC)c(OC)c2)cc1N` here?
Its IC50 is 4250 nM.

What about the Activity (K562 [7]) of the same compound?
The Activity was 33.88%.

And the TGI (H22 [8])?
The TGI was “Dose-dependent effect”.

What about the IC50 (K562 [3]) of the same compound?
Its IC50 is 128 nM.

What about the Activity (K562 [9]) of the same compound?
The Activity was 13.05%.

And the Activity (K562 [10])?
Its Activity is 36.7%.

What about the Activity (HUVEC [11]) of the same compound?
The Activity was “Active”.

And the Activity (K562 [12])?
Its Activity is 39.7%.

And the inhibition in vivo at 15 mg/kg (H22 [13])?
The inhibition in vivo at 15 mg/kg was 53.4%.

And the IC50 (A549)?
Its IC50 is 606 nM.

And the Activity (HUVEC [14])?
The Activity was “Dose-dependent effect”.

And the Activity (K562 [15])?
Its Activity is 38.31%.

What about the Activity (K562 [16]) of the same compound?
The Activity was “Dose-dependent effect”.

And the inhibition in vivo at 30 mg/kg (H22 [17])?
Its inhibition in vivo at 30 mg/kg is 65.4%.

What about the Activity (K562 [18]) of the same compound?
Its Activity is 16.15%.

What about the Activity (K562 [19]) of the same compound?
Its Activity is “Dose-dependent effect”.

And the Activity (Mus musculus [20])?
The Activity was “Non-Toxic”.

What about the Activity (K562 [21]) of the same compound?
The Activity was 53.07%.

And the IC50 (HepG2)?
Its IC50 is 217 nM.

And the Activity (K562 [22])?
Its Activity is 22.65%.

And the Activity (K562 [23])?
The Activity was 17.88%.

What about the Activity (K562 [24]) of the same compound?
The Activity was “Dose-dependent effect”.

And the Activity (K562 [25])?
The Activity was 47.15%.

And the Activity (K562 [26])?
Its Activity is 49.29%.

And the Activity (K562 [27])?
The Activity was 21.99%.

Which Activity (K562 [1]) does the source give for `COc1cc(S(=O)(=O)/C=C/c2ccc(F)cc2)cc(OC)c1OC` here?
The Activity was “Active”.

And the Activity (K562 [2])?
The Activity was “Active”.

Which Activity (K562 [1]) does the source give for `COc1cc(/C=C/S(=O)(=O)c2cc(OC)c(OC)c(OC)c2)cc(OC)c1OC` here?
Its Activity is “Active”.

And the Activity (K562 [2])?
The Activity was “Active”.

With `COc1ccc(/C=C/S(=O)(=O)c2cc(OC)c(OC)c(OC)c2)cc1OC` as the compound, how does the Activity (K562 [1]) read?
The Activity was “Active”.

What about the Activity (K562 [2]) of the same compound?
Its Activity is “Active”.

Which IC50 (K562 [3]) does the source give for `COc1ccc(/C=C(\C)[S+]([O-])c2cc(OC)c(OC)c(OC)c2)cc1O` (centres undefined) here?
Its IC50 is over 1000 nM.

And the IC50 (A549)?
Its IC50 is over 5000 nM.

What about the IC50 (HepG2) of the same compound?
The IC50 was over 1000 nM.

With `COc1cc(S(=O)(=O)/C=C/c2ccc(C)cc2)cc(OC)c1OC` as the compound, how does the Activity (K562 [1]) read?
The Activity was “Active”.

And the Activity (K562 [2])?
Its Activity is “Active”.

Which IC50 (K562 [3]) does the source give for `COc1ccc(/C=C(\C)S(=O)(=O)c2cc(OC)c(OC)c(OC)c2)cc1O` here?
The IC50 was 580 nM.

What about the IC50 (A549) of the same compound?
The IC50 was 2730 nM.

And the IC50 (HepG2)?
The IC50 was 710 nM.
